Assay results: ChEMBL document CHEMBL2424582, “Structure-kinetic relationships--an overlooked parameter in hit-to-lead optimization: a case of cyclopentylamines as chemokine receptor 2 antagonists” (J Med Chem, 2013)
pKi: −log10 of the molar value.

Tests used:
[1] = molecular target: T1, C-C chemokine receptor type 2 (Homo sapiens, UniProt P41597); assay: Displacement of [125I]-CCL2 from human CCR2 receptor expressed in human U2OS cell membranes
How it was run: (§1)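 Membranes from U2OS cells stably expressing human CCR2 were used in a ¹²⁵I-CCL2 displacement binding assay. The cells were grown at 37 °C, 5% CO₂ in McCoy's 5a with 10% FCS plus G418, hygromycin and zeocin selection. Ki was derived from IC₅₀ by the Cheng–Prusoff equation. Weak binders are reported as percent displacement at 1 μM. n = 3.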
Target sequence in this assay (P41597 whole entry): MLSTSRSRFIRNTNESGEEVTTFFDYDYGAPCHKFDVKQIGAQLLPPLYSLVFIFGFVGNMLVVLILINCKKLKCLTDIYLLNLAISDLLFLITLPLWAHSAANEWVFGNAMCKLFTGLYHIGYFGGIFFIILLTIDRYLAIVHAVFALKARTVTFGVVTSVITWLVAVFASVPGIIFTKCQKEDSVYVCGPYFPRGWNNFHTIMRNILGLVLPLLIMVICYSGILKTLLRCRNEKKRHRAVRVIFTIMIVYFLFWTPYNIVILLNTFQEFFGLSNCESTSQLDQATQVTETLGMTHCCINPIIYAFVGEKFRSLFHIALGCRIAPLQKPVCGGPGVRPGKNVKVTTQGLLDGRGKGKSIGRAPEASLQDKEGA

[2] = molecular target: T1, C-C chemokine receptor type 2; assay: Displacement of [3H]INCB3344 from human CCR2 receptor expressed in human U2OS cell membrane assessed as kinetic rate index at Ki by dual-point competition association assay relative to control
Target sequence in this assay (P41597 whole entry, looked up): as the sequence (P41597 whole entry) above

[3] = molecular target: T1, C-C chemokine receptor type 2; assay: Displacement of [3H]INCB3344 from human CCR2 receptor expressed in human U2OS cell membrane assessed as residence time
Target sequence in this assay (P41597 whole entry, looked up): as the sequence (P41597 whole entry) above

[4] = molecular target: T1, C-C chemokine receptor type 2; assay: Displacement of [125I]-CCL2 from human CCR2 receptor expressed in human U2OS cell membrane at 1 uM relative to control; type: cell membranes; how it was run: as §1
Target sequence in this assay (P41597 whole entry, looked up): as the sequence (P41597 whole entry) above

SMILES	pKi [1]	Ratio [2]	TIME [3] [h]	inhibition [4] [%]
CC(C)[C@]1(C(=O)NCc2cc(C(F)(F)F)cc(C(F)(F)F)c2)CC[C@@H](NC2CCc3cc(Br)ccc32)C1 (mixture of isomers) [listing 1 of 2 here]	8.14			
CC(C)[C@]1(C(=O)NCc2cc(C(F)(F)F)cc(C(F)(F)F)c2)CC[C@@H](NC2CCc3cc(Br)ccc32)C1 (stereo in doubt; 22b) [listing 1 of 2 here]	6.54			
CC(C)[C@]1(C(=O)NCc2cc(C(F)(F)F)cc(C(F)(F)F)c2)CC[C@@H](NC2CCc3cc(O)ccc32)C1 (some centres undefined)	7.54	0.7		
CC(C)[C@]1(C(=O)NCc2cc(C(F)(F)F)cc(C(F)(F)F)c2)CC[C@@H](NCCc2ccccc2)C1	5.62			
CC(C)[C@]1(C(=O)NCc2cc(C(F)(F)F)cc(C(F)(F)F)c2)CC[C@@H](NC2CCc3cc(Br)ccc32)C1 (single isomer, unassigned; diastereomer 1) [listing 1 of 2 here]			2.25	
COc1cccc2c1CCCC2N[C@@H]1CC[C@@](C(=O)NCc2cc(C(F)(F)F)cc(C(F)(F)F)c2)(C(C)C)C1 (some centres undefined)	7.57	0.7		
CC(C)[C@]1(C(=O)NCc2cc(C(F)(F)F)cc(C(F)(F)F)c2)CC[C@@H](NC2CCCc3c(O)cccc32)C1 (some centres undefined)	7.46	0.8		
CC(C)[C@]1(C(=O)NCc2cc(C(F)(F)F)cc(C(F)(F)F)c2)CC[C@@H](NC2CCc3cc4c(cc32)OCO4)C1 (some centres undefined)	8.20	0.6		
CC(C)[C@]1(C(=O)NCc2cc(C(F)(F)F)cc(C(F)(F)F)c2)CC[C@@H](NCc2ccccc2)C1	6.36			
CC(C)[C@]1(C(=O)NCc2cc(C(F)(F)F)cc(C(F)(F)F)c2)CC[C@@H](NC2CCc3cc(Cl)ccc32)C1 (some centres undefined)	7.74	1.1	0.933	
CC(C)[C@]1(C(=O)NCc2cc(C(F)(F)F)cc(C(F)(F)F)c2)CC[C@@H](NC2CCc3c(C#N)cccc32)C1 (some centres undefined)	7.15	0.8		
CC(C)[C@]1(C(=O)NCc2cc(C(F)(F)F)cc(C(F)(F)F)c2)CC[C@@H](NC2CCc3c(O)cccc32)C1 (some centres undefined)	7.07	0.6		
CC(C)[C@]1(C(=O)NCc2cc(C(F)(F)F)cc(C(F)(F)F)c2)CC[C@@H](NC2CCc3c(N)cccc32)C1 (some centres undefined)	7.37	0.8		
CC(C)[C@]1(C(=O)NCc2cc(C(F)(F)F)cc(C(F)(F)F)c2)CC[C@@H](NC2CCc3cc(Br)ccc32)C1 (single isomer, unassigned; diastereomer 1) [listing 2 of 2 here]	8.44			
COc1ccc2c(c1)CCC2N[C@@H]1CC[C@@](C(=O)NCc2cc(C(F)(F)F)cc(C(F)(F)F)c2)(C(C)C)C1 (some centres undefined)	8.21	0.6		
CC(C)[C@]1(C(=O)NCc2cc(C(F)(F)F)cc(C(F)(F)F)c2)CC[C@@H](NC2CCCc3ccccc32)C1 (some centres undefined)	7.48	0.6	0.0933	
COc1cccc2c1CCC2N[C@@H]1CC[C@@](C(=O)NCc2cc(C(F)(F)F)cc(C(F)(F)F)c2)(C(C)C)C1 (some centres undefined)				30

SMILES	pKi [1]	Ratio [2]	TIME [3] [h]	inhibition [4] [%]
COc1ccc2c(c1OC)CCC2N[C@@H]1CC[C@@](C(=O)NCc2cc(C(F)(F)F)cc(C(F)(F)F)c2)(C(C)C)C1 (some centres undefined)	6.89			
COc1cc2c(cc1OC)C(N[C@@H]1CC[C@@](C(=O)NCc3cc(C(F)(F)F)cc(C(F)(F)F)c3)(C(C)C)C1)CC2 (some centres undefined)	8.41	0.7		
CC(C)[C@]1(C(=O)NCc2cc(C(F)(F)F)cc(C(F)(F)F)c2)CC[C@@H](NC2CCc3cc(F)ccc32)C1 (some centres undefined)				30
CC(C)[C@]1(C(=O)NCc2cc(C(F)(F)F)cc(C(F)(F)F)c2)CC[C@@H](NC2CCCc3c(C(=O)O)cccc32)C1 (some centres undefined)				0
CC(C)[C@]1(C(=O)NCc2cc(C(F)(F)F)cc(C(F)(F)F)c2)CC[C@@H](NCCCc2ccccc2)C1	6.87			
CC(C)[C@]1(C(=O)NCc2cc(C(F)(F)F)cc(C(F)(F)F)c2)CC[C@@H](NC2CCCc3c(Br)cccc32)C1 (some centres undefined)				48
CC(C)[C@]1(C(=O)NCc2cc(C(F)(F)F)cc(C(F)(F)F)c2)CC[C@@H](NC2CCOCC2)C1	8.17		0.04	
CC(C)[C@]1(C(=O)NCc2cc(C(F)(F)F)cc(C(F)(F)F)c2)CC[C@@H](NC2CCSCC2)C1	7.51		0.0717	
Cc1ccc2c(c1)C(N[C@@H]1CC[C@@](C(=O)NCc3cc(C(F)(F)F)cc(C(F)(F)F)c3)(C(C)C)C1)CC2 (some centres undefined)	7.26	0.8		
CC(C)[C@]1(C(=O)NCc2cc(C(F)(F)F)cc(C(F)(F)F)c2)CC[C@@H](NC2CCc3cc(Br)ccc32)C1 (stereo in doubt; 22b) [listing 2 of 2 here]			1.28	
CC(C)[C@]1(C(=O)NCc2cc(C(F)(F)F)cc(C(F)(F)F)c2)CC[C@@H](NC2CCc3ccc(C#N)cc32)C1 (some centres undefined)	7.27	0.6		
CC(C)[C@]1(C(=O)NCc2cc(C(F)(F)F)cc(C(F)(F)F)c2)CC[C@@H](NC2CCc3cc(Br)ccc32)C1 (mixture of isomers) [listing 2 of 2 here]		1.1	1.57	
CC(C)[C@]1(C(=O)NCc2cc(C(F)(F)F)cc(C(F)(F)F)c2)CC[C@@H](NC2CCc3ccc(Cl)cc32)C1 (some centres undefined)				28
CC(C)[C@]1(C(=O)NCc2cc(C(F)(F)F)cc(C(F)(F)F)c2)CC[C@@H](NC2CCc3ccccc32)C1 (some centres undefined)	7.30	0.7	0.158	
Cc1cccc2c1CCC2N[C@@H]1CC[C@@](C(=O)NCc2cc(C(F)(F)F)cc(C(F)(F)F)c2)(C(C)C)C1 (some centres undefined)				26
CC(C)[C@]1(C(=O)NCc2cc(C(F)(F)F)cc(C(F)(F)F)c2)CC[C@@H](NC2CCCCC2)C1	6.96		0.0317	
